Assay results published in ChEMBL document CHEMBL3864143, “Design, synthesis and biological evaluation of novel non-covalent piperidine-containing peptidyl proteasome inhibitors” (Bioorg Med Chem, 2016).
The source made the active and inactive calls. No cut-off for these calls is given here.

Tests used:
[1] = biological target: T1, Proteasome Macropain subunit MB1 (Homo sapiens, UniProt P28074); test: Inhibition of chymotrypsin-like activity of human 20S proteasome preincubated for 15 mins followed by addition of Suc-Leu-Leu-Val-Tyr-AMC as substrate by fluorescence analysis
T1 sequence (P28074 whole entry): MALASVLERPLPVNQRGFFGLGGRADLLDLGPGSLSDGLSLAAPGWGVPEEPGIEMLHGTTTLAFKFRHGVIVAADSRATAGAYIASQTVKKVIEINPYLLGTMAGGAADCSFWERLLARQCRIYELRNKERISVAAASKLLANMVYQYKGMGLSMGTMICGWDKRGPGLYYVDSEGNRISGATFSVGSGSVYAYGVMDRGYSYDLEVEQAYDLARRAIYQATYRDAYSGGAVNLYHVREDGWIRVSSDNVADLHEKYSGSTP
How it was run: (§1)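 Purified human proteasome (25 µg/mL working stock) in 100 mM Tris-HCl pH 8.0 preincubated 15 min with compound. Suc-LLVY-AMC added (50 µM as listed), AMC release followed by fluorescence increase at ex 355/em 460 nm. IC50 by sigmoidal variable-slope fit, mean of three independent determinations.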

[2] = Antiproliferative activity against human RPMI8226 cells measured after 72 hrs by MTS assay; format: functional, cell-based; conditions: RPMI-8226, 72 h
How it was run: (§2)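 MM-1S seeded at 2×10^4/well and RPMI 8226 at 0.5×10^4/well, exposed to compounds for 72 h. MTS then added at 0.5 mg/mL final for 2–4 h, absorbance read at 490 nm with 690 nm background subtraction. Growth inhibition = (A_control − A_sample)/A_control; IC50 from nonlinear sigmoidal variable-slope dose-response fit.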

[3] = biological target: T2, Proteasome subunit beta type-5 (Mus musculus) (UniProt O55234); test: Inhibition of chymotrypsin-like activity of 20S proteasome in mouse blood at 0.5 to 12.5 uM preincubated for 40 mins followed by addition of Suc-Leu-Leu-Val-Tyr-AMC as substrate relative to control; format: tissue-based
T2 sequence (whole entry): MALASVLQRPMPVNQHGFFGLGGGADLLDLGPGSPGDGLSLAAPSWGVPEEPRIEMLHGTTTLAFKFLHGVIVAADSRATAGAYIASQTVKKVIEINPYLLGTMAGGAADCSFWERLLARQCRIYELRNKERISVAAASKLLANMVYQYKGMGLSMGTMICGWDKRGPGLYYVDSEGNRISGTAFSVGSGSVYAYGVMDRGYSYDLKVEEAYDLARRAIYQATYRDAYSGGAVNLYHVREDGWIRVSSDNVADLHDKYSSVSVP
How it was run: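 Whole blood from normal mice incubated 40 min with compound (compound:serum 1:50 by volume), centrifuged, cells lysed in 5 mM EDTA pH 8.0 at 4°C for 60 min. Lysate protein (Bradford, 100 µg) assayed in 20 mM HEPES pH 8.0, 0.5 mM EDTA, 0.05% SDS, 1% DMSO with 50 µM Suc-LLVY-AMC; fluorescence at ex 355/em 460 nm.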

[4] = Antiproliferative activity against human MM1S cells measured after 72 hrs by MTS assay; format: functional, cell-based; conditions: MM1.S; how it was run: as §2
[5] = Half life in mouse plasma at 2 uM by LC-MS/MS analysis; format: ADME, cell-free
How it was run: (§3)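 Sodium-heparin mouse plasma or blood, pre-warmed to 37°C, spiked to 2 µM final from a 0.02 mM dosing solution in 0.05 M sodium phosphate with 0.5% BSA; duplicates held at 37°C. Time points quenched with acetonitrile, supernatant diluted 1:1 in water for LC-MS/MS. Percent remaining from analyte/internal-standard peak-area ratio versus time 0; T1/2 from single-phase exponential decay fit.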

[6] = Half life in mouse blood at 2 uM by LC-MS/MS analysis; format: ADME, tissue-based; how it was run: as §3
[7] = biological target: T1, Proteasome Macropain subunit MB1; test: Inhibition of chymotrypsin-like activity of 20S proteasome (unknown origin) using succinyl-leu-leu-val-tyr-7-amino-4-methyl coumarin as substrate after 15 mins by fluorescent spectroscopic method; how it was run: as §1

Work on `O=C(Nc1ccccn1)C1CCN(C(=O)N[C@@H](CCc2ccccc2)C(=O)N[C@@H](CCc2ccccc2)C(=O)NCc2ccccc2Cl)CC1` yielded an IC50 [1] of 2.4 nM, an IC50 [2] of 24.7 nM and an inhibition [3] greater than 60%. It also gave an IC50 [4] of 22.2 nM.

With `C[C@H](NC(=O)N1CCC(NC(=O)c2cnccn2)CC1)C(=O)N[C@@H](CCc1ccccc1)C(=O)NCc1ccccc1Cl` the IC50 [1] was 670 nM.

For `CC(C)C[C@H](NC(=O)N1CCC(C(=O)Nc2cnccn2)CC1)C(=O)N[C@@H](CCc1ccccc1)C(=O)NCc1ccccc1Cl`, the IC50 [1] was 16.6 nM, the IC50 [2] was 371 nM and the IC50 [4] was 261 nM.

For `O=C(Nc1nccs1)C1CCN(C(=O)N[C@@H](CCc2ccccc2)C(=O)N[C@@H](CCc2ccccc2)C(=O)NCc2ccccc2Cl)CC1`, the IC50 [1] was 4.3 nM, the IC50 [2] was 29.5 nM and the inhibition [3] was greater than 60%. The IC50 [4] was 32.5 nM.

With `O=C(Nc1ccc(F)cc1)C1CCN(C(=O)N[C@@H](CCc2ccccc2)C(=O)N[C@@H](CCc2ccccc2)C(=O)NCc2ccccc2Cl)CC1` the IC50 [1] was 16.9 nM, the IC50 [2] was 94.3 nM and the IC50 [4] was 107 nM.

Compound `O=C(NC1CCN(C(=O)N[C@@H](Cc2ccccc2)C(=O)N[C@@H](CCc2ccccc2)C(=O)NCc2ccccc2Cl)CC1)c1cnccn1` has an IC50 [1] of 344 nM.

`O=C(NC1CCN(C(=O)N[C@@H](CCc2ccccc2)C(=O)N[C@@H](CCc2ccccc2)C(=O)NCc2ccccc2Cl)CC1)c1cnccn1` gave an IC50 [1] of 23.7 nM.

For `O=C(Nc1cnccn1)C1CCN(C(=O)N[C@@H](CCc2ccccc2)C(=O)N[C@@H](CCc2ccccc2)C(=O)NCc2ccccc2Cl)CC1`, the IC50 [1] was 14.7 nM, the IC50 [2] was 196 nM and the IC50 [4] was 135 nM.

With `CC(C)C[C@H](NC(=O)N1CCC(NC(=O)c2cnccn2)CC1)C(=O)N[C@@H](CCc1ccccc1)C(=O)NCc1ccccc1Cl` the IC50 [1] was 45.7 nM.

With `COc1ccc(NC(=O)C2CCN(C(=O)N[C@@H](CCc3ccccc3)C(=O)N[C@@H](CCc3ccccc3)C(=O)NCc3ccccc3Cl)CC2)cc1` the IC50 [1] was 15.7 nM, the IC50 [2] was 84.6 nM and the IC50 [4] was 92.9 nM.

In the case of `O=C(Nc1cccnc1)C1CCN(C(=O)N[C@@H](CCc2ccccc2)C(=O)N[C@@H](CCc2ccccc2)C(=O)NCc2ccccc2Cl)CC1`, the IC50 [1] is reported as 1.4 nM, the IC50 [2] is reported as 13.9 nM and the half-life at 2 µM [5] is reported as 7.25 h. For the same compound, the inhibition [3] was greater than 60%, the half-life at 2 µM [6] was 2.98 h and the IC50 [4] was 9.5 nM.

With `C[C@H](NC(=O)N1CCC(C(=O)Nc2cnccn2)CC1)C(=O)N[C@@H](CCc1ccccc1)C(=O)NCc1ccccc1Cl` the IC50 [1] was 601 nM.

In the case of `CC(C)C[C@H](NC(=O)[C@H](CCc1ccccc1)NC(=O)CN1CCOCC1)C(=O)N[C@@H](Cc1ccccc1)C(=O)N[C@@H](CC(C)C)C(=O)[C@@]1(C)CO1` [CARFILZOMIB], the IC50 [2] is reported as 13.2 nM, the inhibition [3] is reported as “Active” and the IC50 [4] is reported as 1.5 nM.

In the case of `COc1ccc2c(c1)C(CC(=O)N[C@@H](CC(C)C)C(=O)N[C@H](CC(C)C)C(=O)NCc1c(F)cccc1F)CC2=O` (stereo not given in full), the IC50 [7] is reported as 140 nM.

Compound `O=C(Nc1ccccc1)C1CCN(C(=O)N[C@@H](CCc2ccccc2)C(=O)N[C@@H](CCc2ccccc2)C(=O)NCc2ccccc2Cl)CC1` has an IC50 [1] of 3 nM, an IC50 [2] of 18.5 nM and an inhibition [3] greater than 60%. For the same compound, the IC50 [4] was 20.2 nM.

In the case of `O=C(Nc1cnccn1)C1CCN(C(=O)N[C@@H](Cc2ccccc2)C(=O)N[C@@H](CCc2ccccc2)C(=O)NCc2ccccc2Cl)CC1`, the IC50 [1] is reported as 153 nM.
